Activity calls are given as the source filed them.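 Rule for the calls, unless noted: active = a full or partial loss of lipid-probe fluorescence in the fish gall bladder, intestine or both, judged by eye; inactive = no fluorescence loss, or compound toxic to the fish.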
Key:
[1] = inhibitors of TNFa-induced NFkB p65 translocation, primary screen, imaging, HUVEC, MLSMR starter and 10KST1 sets (AID 438;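 active = inhibition above 20% together with a positive visual image hit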;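 note: compound added about 3h40 before a 20 min TNFalpha stimulation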;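 for inhibition: signal is the nuclear over cytoplasmic p65 intensity ratio per well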); settings: HUVEC TNFa-induced p65 nuclear translocation; cell count: measured here: nuclei count (cytotoxicity indicator), at 2.08 µM; inhibition: at 2 µM, stronger effect = higher value, 0% TNFa-plus-vehicle, 100% no-TNFa wells
[2] = endothelial E-selectin expression blockers – imaging, HUVEC, immunofluorescence, MLSMR starter and 10KST1 sets, primary screen (AID 487;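 active = visually confirmed hit in the image check and inhibition above 20%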;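 for inhibition: signal is fraction of cell area covered by stained E-selectin grains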;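 for nuclei count: 100% = median nuclei count of all wells on the same plate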); settings: HUVEC TNFalpha-induced E-selectin immunofluorescence imaging, at 2 µM; inhibition: stronger effect = higher value; nuclei count: measured here: cell number, toxicity
[3] = Primary imaging screen for DUSP6 inhibitors that restore phospho-Erk in transfected HeLa cells, chemical complementation (AID 609;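 active = compounds giving at least 50% inhibition in the cell-based MKP-3 phosphatase rescue imaging test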;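 for inhibition: phospho-Erk level distribution per well compared with pooled transfected vehicle control wells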); settings: HeLa MKP-3 transfected, phospho-Erk imaging KS statistic, at 10 µM, cells stimulated with TPA for 15 min
[4] = target: Dual specificity protein phosphatase 6 (Homo sapiens) (UniProt Q16828); test: as above; settings: HeLa MKP-3 transfected, phospho-Erk imaging KS statistic; at 10 µM; stronger effect = higher value; cells stimulated with TPA for 15 min
Sequence of Dual specificity protein phosphatase 6 (Homo sapiens) (Q16828 whole entry, looked up): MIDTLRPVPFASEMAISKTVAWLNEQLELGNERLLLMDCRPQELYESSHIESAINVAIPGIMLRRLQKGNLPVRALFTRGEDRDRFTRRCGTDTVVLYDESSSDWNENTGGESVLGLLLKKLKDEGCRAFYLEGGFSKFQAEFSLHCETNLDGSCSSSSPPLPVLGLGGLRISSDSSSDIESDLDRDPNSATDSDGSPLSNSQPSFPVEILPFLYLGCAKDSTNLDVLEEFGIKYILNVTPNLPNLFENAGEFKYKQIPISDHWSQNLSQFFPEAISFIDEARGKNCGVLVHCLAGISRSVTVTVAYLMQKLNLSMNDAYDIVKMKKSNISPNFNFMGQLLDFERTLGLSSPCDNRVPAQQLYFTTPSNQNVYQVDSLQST

[5] = target: Voltage-gated potassium channel subunit beta-2 (Rattus norvegicus) (UniProt P62483); test: inhibitors of rat Kvbeta2 reductase activity – biochemical, NADPH fluorescence, primary screen (AID 622;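 active = fluorescence slope higher than the sample average by over 3 SD, cut at about -0.22 in these data, passing the limit was not always enough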;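 note: slope of raw intensity against log time taken from 70 to 1610 s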); settings: recombinant KvBeta, 4-cyanobenzaldehyde reduction, at 10 µM, stronger effect = higher value
Sequence of Voltage-gated potassium channel subunit beta-2 (Rattus norvegicus) (P62483 whole entry, looked up): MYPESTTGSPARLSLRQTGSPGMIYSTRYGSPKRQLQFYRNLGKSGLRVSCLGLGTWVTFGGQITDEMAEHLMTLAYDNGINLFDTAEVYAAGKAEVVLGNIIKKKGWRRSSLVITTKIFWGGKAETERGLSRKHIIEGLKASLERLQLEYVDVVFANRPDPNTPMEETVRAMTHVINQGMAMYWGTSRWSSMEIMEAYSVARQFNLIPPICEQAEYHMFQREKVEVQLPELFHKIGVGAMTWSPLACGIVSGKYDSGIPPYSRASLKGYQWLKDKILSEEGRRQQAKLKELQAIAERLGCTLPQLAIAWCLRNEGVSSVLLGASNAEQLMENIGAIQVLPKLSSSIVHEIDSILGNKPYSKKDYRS

[6] = target: Voltage-gated potassium channel subunit beta-2 (Rattus norvegicus) (UniProt P62483); test: enhancers of rat Kvbeta2 NADPH turnover – biochemical, NADPH fluorescence, primary screen (AID 623;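 active = NADPH fluorescence slope more negative than the mean of all samples by about 3 SD, 99.7% confidence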;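 note: fluorescence intensity change per second fitted from 20 to 320 s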); settings: Recombinant KvBeta, NADPH fluorescence decrease slope, 10 min; at 10 µM; stronger effect = lower value
[7] = target: Muscarinic acetylcholine receptor M4 (Homo sapiens) (UniProt P08173); test: M4-linked GIRK flux change, two-sided – cell-based, HEK293 M4/GIRK, thallium flux, BTC-AM, M4 allosteric agonist project, primary screen (AID 625;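 active = fluorescence slope after compound addition differing from the mean of all tested samples at 99.7% confidence, mostly higher but some lower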;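 note: thallium influx through GIRK channels coupled to M4 in HEK293 cells with BTC-AM dye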); settings: at 10 µM, actives lie on both sides
Sequence of Muscarinic acetylcholine receptor M4 (Homo sapiens) (P08173 whole entry, looked up): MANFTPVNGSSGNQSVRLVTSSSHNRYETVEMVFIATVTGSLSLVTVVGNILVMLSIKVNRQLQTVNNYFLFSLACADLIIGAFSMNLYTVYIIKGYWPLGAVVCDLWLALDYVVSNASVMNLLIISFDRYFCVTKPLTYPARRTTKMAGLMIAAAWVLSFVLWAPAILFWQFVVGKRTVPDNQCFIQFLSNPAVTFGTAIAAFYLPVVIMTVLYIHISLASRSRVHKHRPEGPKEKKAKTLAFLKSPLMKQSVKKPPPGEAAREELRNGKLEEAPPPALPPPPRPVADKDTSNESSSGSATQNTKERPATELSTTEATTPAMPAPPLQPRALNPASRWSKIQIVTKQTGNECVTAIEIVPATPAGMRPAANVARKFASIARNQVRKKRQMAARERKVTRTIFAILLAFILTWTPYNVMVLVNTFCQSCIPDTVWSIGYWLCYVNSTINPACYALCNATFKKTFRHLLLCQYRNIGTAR
How it was run: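 Material: M4/GIRK1/GIRK2 stable HEK293 cell line. Medium: pH 7.3 thallium assay buffer. Dosing: single compound concentration, 10 µM final. Schedule: 1 h dye loading, 2 min kinetic read. Measured by: kinetic fluorescence with BTC-AM dye. Read-out: post-addition slope, 15–24 s, of baseline-normalized fluorescence. Benchmarks: carbachol and DMSO controls.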

[8] = inhibitors of larval lipid processing in zebrafish, primary screen, whole organism, PED6 fluorescence, gall bladder and intestine (AID 686); settings: Zebrafish larvae PED6 lipid processing, fluorescence scoring; screened at 20 µM (by protocol);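 note: larvae 5 to 7 days old with five fish per well; signal comes from phospholipase A2 cleavage of quenched PED6 carried via bile; overnight exposure to compound and PED6 before scoring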
How it was run: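 System: live zebrafish larvae aged 5-7 days, whole organism; measure: graded gall bladder and intestinal fluorescence inhibition per well; incubation: overnight exposure; reagent: ingested quenched lipid PED6 at 100 nM; signal: By-eye fluorescence microscopy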

[9] = loss of swimming-algae plug formation – whole organism, Chlamydomonas reinhardtii, WT vs cilia-less mutant, absorbance, 96-well, primary screen (AID 463189;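 active = inhibition at or above 50% relative to wild type and mutant plate controls; inactive = inhibition below 50%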;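 note: 0% = wild type cc124 cells in DMSO and 100% = ciliumless bld1 mutant cells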); settings: Chlamydomonas reinhardtii gravitaxis, OD600 absorbance, 2 days; at 10 µM; stronger effect = higher value
[10] = measured here: cell density z-score
[11] = measured here: nuclear c-Myc green intensity z-score
[12] = measured here: nuclear pErk red intensity z-score, stronger effect = higher value

| Structure (SMILES) | cell count [1] | inhibition [1] | inhibition [2] | nuclei count [2] [%] | z-score [3, 10] | z-score [3, 11] | z-score [3, 12] | inhibition [4] | fluorescence slope [5] | NADPH fluorescence slope [6] | fluorescence slope [7] | outcome [8] | inhibition [9] |
| --- | --- | --- | --- | --- | --- | --- | --- | --- | --- | --- | --- | --- | --- |
| CCOC(=O)c1cnn2c1[nH]c(=O)c1ccccc12 | 560 | -6.1% (inactive) | -143% (inactive) | 165 | 0.0185 | 1.83 | -0.274 | 17.8% (inactive) | -0.378 (inactive) | -4.5e-05 (inactive) | 0.0106 (active) | inactive | 24.1% (inactive) |
| CCOc1ccc(N=C2C(=O)N(CN3CCOCC3)c3ccccc32)cc1 | 653 | -4.3% (inactive) | -371% (inactive) | 156 | 0.894 | -0.754 | -0.416 | 10.1% (inactive) | -0.486 (inactive) | -7.9e-05 (inactive) | 0.00278 (inactive) | inactive | 9.3% (inactive) |
| c1ccc(-n2ncc3c(N4CCCC4)ncnc32)cc1 | 589 | -7% (inactive) | 12.6% (inactive) | 188 | 0.427 | 1.25 | -0.224 | 7.42% (inactive) | -0.378 (inactive) | -3.1e-05 (inactive) | 0.00634 (inactive) | inactive | 15.7% (inactive) |
| Cc1cc(C)n(CC2CC(=O)N(c3cc(Cl)cc(Cl)c3)C2=O)n1 (stereo unspecified) | 656 | 50.4% (active) | -80.7% (inactive) | 103 | -0.905 | 0.888 | -1.76 | -9.53% (inactive) | -0.548 (inactive) | -7.9e-05 (inactive) | 0.00628 (inactive) | inactive | 10.7% (inactive) |
| CCCN(CCC)c1nc2ccccc2nc1C(C#N)C(=O)OC(C)COC (stereo unspecified) | 586 | -26.5% (inactive) | 1.8% (inactive) | 174 | 0.238 | 0.588 | 0.413 | -12.6% (inactive) | -0.408 (inactive) | -7.9e-05 (inactive) | 0.00444 (inactive) | inactive | 26.1% (inactive) |
| CC1(C)NC(=O)N(CC(O)COc2cc3ccccc3cc2C(=O)N2CCCCC2)C1=O (stereo unspecified) | 595 | -11.9% (inactive) | 5.9% (inactive) | 157 | 0.439 | 1.12 | -0.435 | 5.42% (inactive) | -0.383 (inactive) | 2.1e-06 (inactive) | 0.00552 (inactive) | inactive | 33.9% (inactive) |
| CCOc1ccccc1C(=O)NCCCCCC(=O)O | 421 | -9.4% (inactive) | -419% (inactive) | 193 | 0.279 | -0.756 | 0.2 | 1.42% (inactive) | -0.472 (inactive) | -9.6e-05 (inactive) | 0.00537 (inactive) | inactive | 0.493% (inactive) |
| COn1c(SC2CCCCC2)nc2ccccc2c1=O | 587 | -3.1% (inactive) | -35.7% (inactive) | 160 | 0.823 | 0.448 | -1.08 | -7.28% (inactive) | -0.48 (inactive) | -7.1e-05 (inactive) | 0.00976 (inactive) | inactive | 0.873% (inactive) |
| Cc1nn(CC(=O)N2CCOCC2)c(=O)c2ccccc12 | 584 | -9.1% (inactive) | -72.8% (inactive) | 135 | 1.52 | -1.31 | 0.975 | 12.8% (inactive) | -0.524 (inactive) | -0.000146 (inactive) | 0.00441 (inactive) | inactive | -9.34% (inactive) |
| Nc1ccc2oc(-c3cc(Br)ccc3Cl)nc2c1 | 569 | 3.7% (inactive) | -26.9% (inactive) | 171 | 0.555 | -1.29 | 0.312 | 9.91% (inactive) | -0.00932 (inactive) | 8.2e-06 (inactive) | 0.00586 (inactive) | inactive | 15.1% (inactive) |
| COC(=O)c1ccc(C2/C(=C(\O)c3ccc(OC)c(C)c3)C(=O)C(=O)N2c2cc(C)on2)cc1 (stereo unspecified) | 664 | -16.1% (inactive) | -48.1% (inactive) | 165 | -1.19 | 0.297 | 0.0353 | -1.12% (inactive) | -0.444 (inactive) | -3.1e-05 (inactive) | 0.00525 (inactive) | inactive | 16.4% (inactive) |
| Cc1cc(=O)oc(C)c1C(=O)NCC(C)C | 455 | -2.1% (inactive) | -11.5% (inactive) | 98.2 | -0.875 | 2.27 | -0.541 | 23.8% (inactive) | -0.432 (inactive) | -5.9e-06 (inactive) | 0.00519 (inactive) | inactive | -17.5% (inactive) |

Source: PubChem BioAssay
